Screens from PubChem.
Shown is part of a subset that was picked to be rich in hits.
UCH37 DUB inh: human UCH37 deubiquitinating enzyme inhibition; inhibition, % (no concentration beside the values); Q9Y5K5; hit rate 0.33% among 330,000; purified proteasome/UCH37, Ub-AMC cleavage fluorescence;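 active = mean inhibition over replicate wells above about 20%, limit read from the data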;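 note: 0% = compound-free wells with enzyme and 100% = wells lacking proteasome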
Target sequence (Q9Y5K5 whole entry, looked up): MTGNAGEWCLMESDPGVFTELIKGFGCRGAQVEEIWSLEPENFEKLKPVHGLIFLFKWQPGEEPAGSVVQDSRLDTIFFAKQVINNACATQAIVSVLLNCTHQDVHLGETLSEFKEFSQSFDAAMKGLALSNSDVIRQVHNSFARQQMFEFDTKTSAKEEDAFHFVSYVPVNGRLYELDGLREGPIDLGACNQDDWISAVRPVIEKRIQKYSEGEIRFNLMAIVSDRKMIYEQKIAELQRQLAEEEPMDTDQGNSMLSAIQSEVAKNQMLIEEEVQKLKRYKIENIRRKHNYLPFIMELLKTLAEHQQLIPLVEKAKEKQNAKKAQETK
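System: Proteasome-associated human UCH37 deubiquitinase; Input: 0.15 nM proteasome in added enzyme buffer; Also added: Ub-AMC substrate from 1 µM stock; Incubation: 30 min compound-proteasome preincubation then 25 min substrate reaction, room temperature; Detection: fluorescence, ex 355 nm, em 460 nm; Read-out: % inhibition of Ub-AMC cleavage fluorescence; Benchmarks: no-proteasome and no-compound wells.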
Fh CTSL1 inh: blocks F. hepatica cathepsin L1 in PFM18AAP counter-screen; recombinant F. hepatica cathepsin L1, Z-Leu-Arg-MCA fluorescence; inhibition, % at 5.96 µM; hit rate 0.49% among 300,000; AID 1906;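 active = inhibition above the mean of all tested compounds plus 3 SD, set per screening campaign, cut at about 17% in these data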;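 note: 0% = plate median of test compound wells and 100% = 1 µM Z-Phe-Ala-diazomethylketone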
UPR CHOP act: activators of apoptotic arm of unfolded protein response (CHOP) | hit rate 0.34% among 330,000 | CHO-CHOP luciferase reporter, UPR activation, luminescence; percent of tunicamycin response over DMSO baseline | activation, % at 10 µM;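 active = at 10 µM dose, activation of 40% or more, normalized to positive control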;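 note: 100% = tunicamycin at 10 µg/mL and 0% = DMSO alone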
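assay system = CHO CHOP reporter cells | amount = 500 CHO-CHOP cells per well | buffer or medium = F12 with 10% FBS | incubation = 16-18 h cell attachment, then 6 h compound exposure, 37 °C | detection = luminescence read with Steady-Glo | read-out = percent activation relative to tunicamycin control | controls = tunicamycin high control, DMSO low control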
UPR XBP1 act: activators of adaptive arm of unfolded protein response (XBP1); AID 463104; activation, % at 20 µM; CHO-XBP1 luciferase reporter, IRE1-XBP1 UPR activation, luminescence; percent of tunicamycin response, DMSO as zero; hit rate 0.33% among 330,000;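 active = versus positive control, 20 µM dose yields 30% or more activation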;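 note: 100% = tunicamycin at 10 µg/mL and 0% = DMSO only wells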
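Signal: luciferase luminescence; Assay system: CHO-XBP1 luciferase reporter cells; Amount: one thousand reporter cells per well; Dosing: 20 µM single concentration, DMSO 1%; Benchmarks: high control tunicamycin 10 µg/mL final, low control DMSO vehicle only; Schedule: 6 h compound exposure at 37 °C, 5% CO2; Evaluation: percent activation relative to tunicamycin reference.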
CHOP inh: inhibitors of CHOP induction in ER stress response | AID 2732 | CHO-K1 CHOP-promoter luciferase, tunicamycin-induced, 15-18 h | inhibition, % at 10 µM | hit rate 3.8% among 220,000;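 active = compounds that reduced the stress-induced luciferase reporter signal by more than about 70% of percent inhibition, limit read from the data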;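 note: 0% = tunicamycin plus vehicle and 100% = wells without tunicamycin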
UCH37 reconfirm: reconfirmed inhibitor of human deubiquitinase UCH37; shares compounds with UCH37 DUB inh; Proteasome-bound UCH37, Ub-AMC cleavage fluorescence; inhibition, % at 20 µM; hit rate 27% among 480; AID 624100;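 active = average inhibition over replicates above about 50%, so the earlier screening hit is confirmed, limit read from the data; inactive = the rest, counted as false positives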;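 note: based on cleavage rate fitted by regression over a 30 min kinetic read; 0% = proteasome plus Ub-AMC and 100% = Ub-AMC without proteasome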
* hit, by the source's call.

Cc1nn(-c2ccccc2)c2sc(C(=O)NC3CC3)cc12 was read as UCH37 DUB inh -1, Fh CTSL1 inh 1, UPR CHOP act 3, UPR XBP1 act 10 and CHOP inh -1.
S=C(NCCN(C1CCCCC1)C1CCCC1)Nc1cccc(Cl)c1 was read as UCH37 DUB inh 0, Fh CTSL1 inh 0, UPR CHOP act 2 and UPR XBP1 act 0.
`CCC(C)(C)c1ccc(OCCCC[n+]2cccc(C)c2C)c(C(C)(C)CC)c1` gave UCH37 DUB inh 38*, Fh CTSL1 inh 1, UPR CHOP act 19, UPR XBP1 act 23, CHOP inh 79* and UCH37 reconfirm 59*.
Screening CC(C)(C)c1csc(NN=Cc2cccnc2)n1 returned UCH37 DUB inh 6.
Screening CN(C)S(=O)(=O)c1ccc(N2CCCC2)c(C(=O)Nc2nc3ccc(F)cc3s2)c1 returned UCH37 DUB inh 0, Fh CTSL1 inh 4, UPR CHOP act 11, UPR XBP1 act 30 and CHOP inh 17.
CCN(CC)c1ccc(/C=C(/C#N)C(=O)NC(C)C)o1 was read as UCH37 DUB inh 29*, Fh CTSL1 inh 5, UPR CHOP act 3, UPR XBP1 act 3, CHOP inh 28 and UCH37 reconfirm 28.
For COc1ccc(C2/C(=C(\O)c3ccc(OC)c(Cl)c3)C(=O)C(=O)N2CCN(C)C)cc1 (stereo unspecified) the results were UCH37 DUB inh 34*, Fh CTSL1 inh 0, UPR CHOP act -3, UPR XBP1 act -2, CHOP inh -13 and UCH37 reconfirm 14.
O=C(COC(=O)c1ccc([N+](=O)[O-])s1)NCCc1ccccc1 was read as UCH37 DUB inh 81*, UPR CHOP act 0, UPR XBP1 act 0 and UCH37 reconfirm 14.
For COc1cc(Cl)c([C@@H]2C[C@H]3CN(c4ccccc4)C(=O)[C@]34CCCN24)cc1OC the results were UCH37 DUB inh 5, Fh CTSL1 inh -3, UPR CHOP act 0, UPR XBP1 act 0 and CHOP inh -16.
`O=C(O)c1ccc(NN=C/C=C/c2ccc([N+](=O)[O-])o2)cc1` gave UCH37 DUB inh 30* and UCH37 reconfirm 37.
Screening CCN(Cc1ccccc1)c1ccc(C=NN=C(N)N)cc1 returned UCH37 DUB inh -149.
CC(=NNC(=O)c1cccc(Br)c1)c1cccnc1 was read as UCH37 DUB inh 1.
`COc1ccc(NC(=O)c2ccc(Br)o2)cc1` gave UCH37 DUB inh 40*, Fh CTSL1 inh -4, UPR CHOP act 4, UPR XBP1 act 3, CHOP inh -6 and UCH37 reconfirm 2.
Screening Nc1ccc(C23CC4CC(CC(O)(C4)C2)C3)cc1 returned UCH37 DUB inh 3, Fh CTSL1 inh -5, UPR CHOP act -1, UPR XBP1 act -4 and CHOP inh 12.
`CC1CCN(CC(=O)Nc2sc3c(c2C#N)CCC3)CC1` gave UCH37 DUB inh 37*, Fh CTSL1 inh 0, UPR CHOP act 1, UPR XBP1 act 2, CHOP inh 21 and UCH37 reconfirm 9.
O=C1N=C(N2CCCC2C(=O)O)S/C1=C\c1ccco1 (stereo unspecified) was read as UCH37 DUB inh 43*, Fh CTSL1 inh 1, UPR CHOP act 0, UPR XBP1 act -3, CHOP inh -3 and UCH37 reconfirm 13.
For O=[N+]([O-])c1ccc(C=NNc2ccc3ccccc3c2)o1 the results were UCH37 DUB inh 7.
`CNC(=S)NN=C(C)c1ccccc1` gave UCH37 DUB inh 6.
Screening CN1C2CCC1/C(=C/c1cccn1C)C(=O)/C2=C\c1cccn1C returned UCH37 DUB inh 29*, Fh CTSL1 inh 7, UPR CHOP act -2, UPR XBP1 act 2, CHOP inh -8 and UCH37 reconfirm 15.
`O=C1Nc2c(Cl)cc(Cl)cc2C1=O` gave UCH37 DUB inh 62* and UCH37 reconfirm 75*.
Cc1ccc(C(=O)NC(=S)Nc2cc(C(F)(F)F)ccc2Cl)cc1 was read as UCH37 DUB inh 1, Fh CTSL1 inh -1, UPR CHOP act 1, UPR XBP1 act 7 and CHOP inh 12.
For CC(C)(C)NC(=O)CSc1nc2ccc(NC(=O)CSc3nnnn3Cc3ccccc3)cc2s1 the results were UCH37 DUB inh 6, Fh CTSL1 inh 0, UPR CHOP act 5, UPR XBP1 act 3 and CHOP inh 69.
Screening CC(OC(=O)c1ccc([N+](=O)[O-])s1)C(=O)Nc1ncc(Cl)cc1Cl (stereo unspecified) returned UCH37 DUB inh 58*, Fh CTSL1 inh 27*, UPR CHOP act 1, UPR XBP1 act 1, CHOP inh -76 and UCH37 reconfirm 4.
Screening O=C(NNc1cc(N2CCOCC2)nc(N2CCOCC2)n1)c1ccc([N+](=O)[O-])cc1 returned UCH37 DUB inh 26*, UPR CHOP act 1, UPR XBP1 act 0, CHOP inh -27 and UCH37 reconfirm 18.
`C=CCn1c(CNc2ccccc2)nnc1SCC(=O)NN=Cc1ccc(O)cc1O` gave UCH37 DUB inh 4.
COc1ccc(OC)c(NC(=O)c2cc3n(n2)C(C(F)(F)F)CC(c2ccc4c(c2)OCO4)N3)c1 (stereo unspecified) was read as UCH37 DUB inh -2, Fh CTSL1 inh 0, UPR CHOP act 0 and UPR XBP1 act -1.
For NC(=O)CC(NC(=O)Cc1ccc(Br)cc1)c1ccc(NCCOc2ccccc2)c([N+](=O)[O-])c1 (stereo unspecified) the results were UCH37 DUB inh 36*, Fh CTSL1 inh -1, UPR CHOP act 0, UPR XBP1 act -5, CHOP inh -16 and UCH37 reconfirm 15.
Screening COC(=O)c1ccc(-c2ccc(C(c3c(C)[nH][nH]c3=O)c3c(C)[nH][nH]c3=O)o2)cc1 returned UCH37 DUB inh 45*, Fh CTSL1 inh -2, UPR CHOP act -3, UPR XBP1 act -7, CHOP inh -13 and UCH37 reconfirm 67*.
COc1cc(OC)c(OC)cc1C=Nn1c(COc2ccccc2)n[nH]c1=S was read as UCH37 DUB inh 6.
`COC1=C(c2ccccc2)C(=O)c2ccccc2C1=O` gave UCH37 DUB inh 27*, Fh CTSL1 inh 13, UPR CHOP act 0, UPR XBP1 act -3, CHOP inh 7 and UCH37 reconfirm 33.
Screening CCOC(=O)/C(=C\C=C1/Sc2cc(OCC)c(OCC)cc2N1CC)C(C)=O returned UCH37 DUB inh 29*, Fh CTSL1 inh 6, CHOP inh 36 and UCH37 reconfirm 18.
Screening CC(=O)N(/N=C1\Sc2ccccc2C1=O)c1ccc(C)cc1C returned Fh CTSL1 inh 7, UPR CHOP act -8, UPR XBP1 act -6 and CHOP inh 65.
`ON=C1C2C3CC4C5C3C1C5C1(OCCO1)C42` (stereo unspecified) gave UCH37 DUB inh 5.
